Source: PubChem BioAssay
An excerpt weighted towards active compounds, which were near 1.8% of everything screened.
APOBEC3A inh = APOBEC3A ssDNA deaminase inhibitors, primary screen, selectivity assay for APOBEC3G inhibitor project, biochemical, FAM/TAMRA oligo cleavage fluorescence | DNA dC->dU-editing enzyme APOBEC-3A (Homo sapiens), P31941 | AID 493011, 2011 | 0.41% of 330,000 active | recombinant A3A, FAM/TAMRA ssDNA deamination fluorescence | inhibition, % at 20 µM;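 active = at least 40% inhibition at 20 µM here, with at most 30% in a related deaminase screen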;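 note: plate controls were A3A with DMSO for no effect and wells lacking A3A enzyme for full effect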
Target sequence (P31941 whole entry, looked up): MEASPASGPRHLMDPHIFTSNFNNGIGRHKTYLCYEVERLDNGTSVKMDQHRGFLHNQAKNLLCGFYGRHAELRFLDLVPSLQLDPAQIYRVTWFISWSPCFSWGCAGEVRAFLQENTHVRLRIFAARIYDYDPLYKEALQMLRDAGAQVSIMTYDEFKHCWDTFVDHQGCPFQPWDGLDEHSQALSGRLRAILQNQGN
TbMetRS inhib = T. brucei MetRS inhibitors, primary screen, biochemical, luminescence; purified T. brucei MetRS, ATP depletion, Kinase-Glo luminescence; inhibition, % at 11.9 µM; 0.4% of 360,000 active; AID 624268, 2012;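 active = inhibition above a per-plate cutoff of the control wells' mean inhibition plus 3 SD, cut at about 5.5% in these data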;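 note: 0% = DMSO wells median and 100% = median of wells with control inhibitor compound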
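Dosing: 11.9 µM compound single dose, 0.9% DMSO; Assay system: purified T. brucei MetRS enzyme; Measured by: Kinase-Glo luciferase luminescence reporting remaining unconsumed ATP; Schedule: 15 min plus 2 h at 25 °C.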
A3G deaminase = APOBEC3G DNA deaminase inhibitors, primary screen, biochemical, fluorescence, single-stranded DNA substrate, uHTS. DNA dC->dU-editing enzyme APOBEC-3G (Homo sapiens), Q9HC16. recombinant A3G, ssDNA deamination FAM/TAMRA fluorescence. inhibition, % at 20 µM. 0.28% of 330,000 active;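 active = inhibition of at least 40% at 20 µM, with no more than 30% in the related APOBEC3A deaminase screen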;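 note: plate controls were DMSO wells with A3G for no effect and wells lacking A3G enzyme for full effect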
PHOSPHO1 block = PubChem AID 1565; Phosphoethanolamine/phosphocholine phosphatase (Homo sapiens), Q8TCT1; recombinant PHOSPHO1, absorbance phosphatase assay; inhibition, % at 13.3 µM; 1.1% of 290,000 active; in the data active = inhibition above about 60%
pCIP destab = p/CIP-EGFP fusion destabilizers, primary screen, fluorescence, F442A cells; Q05BA5; 16 h; decrease of EGFP signal, % at 10 µM; 0.01% of 290,000 active; AID 1984, 2009;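 active = EGFP signal decrease of at least 30% at 10 µM or well 3 SD below plate mean, unless failing retest; inactive = the rest, including hits failing retest or dose response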
APOBEC3G confirm = APOBEC3G deaminase inhibitor retest, confirmation, biochemical, fluorescence, single-stranded DNA substrate, single concentration | 72% of 890 active | shares compounds with A3G deaminase | inhibition, % at 20 µM | AID 493152, 2011 | recombinant A3G ssDNA deaminase, UDG/FAM-TAMRA fluorescence;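 active = inhibition reaching a set limit in any replicate at 20 µM, the limit being 80% of the first screen's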
UDG ctr A3G = E. coli UDG inhibitors, confirmation, counter-screen for APOBEC3G inhibitor project, biochemical, single concentration, fluorescence, FAM/TAMRA oligo. shares compounds with A3G deaminase. UDG counterscreen. inhibition, % at 20 µM. 710 tested, under 10 active. AID 504715, 2011;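 active = compounds giving 40% or more inhibition at 20 µM in any one of the three replicates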;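 note: plate controls were DMSO wells with UDG and oligo for no effect and DMSO wells lacking both for full effect; inhibitors lower the FAM signal released by uracil excision and alkaline cleavage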
Target sequence (P12295 whole entry, looked up): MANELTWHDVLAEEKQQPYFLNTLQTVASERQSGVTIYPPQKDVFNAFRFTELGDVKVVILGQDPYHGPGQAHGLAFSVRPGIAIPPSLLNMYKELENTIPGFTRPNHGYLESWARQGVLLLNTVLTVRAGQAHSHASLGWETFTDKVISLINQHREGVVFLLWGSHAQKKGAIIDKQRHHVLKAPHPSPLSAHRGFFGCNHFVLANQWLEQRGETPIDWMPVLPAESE
Starred values were filed as active, the others as inactive; . = not tested or not shown.

SMILES	APOBEC3A inh	TbMetRS inhib	A3G deaminase	PHOSPHO1 block	pCIP destab	APOBEC3G confirm	UDG ctr A3G
COc1ccc(CNC(=O)c2cc3ccccc3o2)cc1OC	-2.6	-0.4	70.9*	13.9	-3.9	-2.9	0.8
COc1cc(NC(=O)C2CCCN(c3ncnc4c3nc3n4CCCCC3)C2)cc(OC)c1OC (stereo not given)	-6.2	-0.7	-8.6	47.7	4.3	.	.
CCc1c(C)nc2ncnn2c1NCCc1ccc(Cl)cc1	-4.5	0.2	-5.6	36.6	-25.3	.	.
CC(=O)N=c1c(C#N)cc2c(=O)n3ccccc3nc2n1CCCOC(C)C	-5.7	-0.9	-7.0	6.1	-1.9	.	.
CC(C)Cn1c(-c2ccco2)n[nH]c1=S	1.2	-0.4	46.3*	80.4*	-0.3	20.8	.
Nn1cnc2c(ncn2C2OC(CO)C(O)C2O)c1=O (stereo not given)	.	-0.1	.	.	.	.	.
CCOC(=O)CSc1n[nH]c(=S)s1	-1.6	-0.4	86.9*	60.0*	2.3	72.0*	-0.5
C=C(C)C(=O)Nc1cccc(C2=NOC3(C2)C[C@@H](C(N)=O)N(C(=O)CC(c2ccccc2)c2ccccc2)C3)c1 (stereo not given in full)	24.0	-0.2	69.9*	4.5	1.5	71.2*	2.9
CC[n+]1c(C)sc2sc3ccccc3c21	24.9	.	55.0*	52.9	-12.8	67.3*	.
CCS(=O)(=O)c1ccc2oc(Nc3ccc(C(C)C)cc3)nc2c1	0.7	-0.2	67.9*	82.4*	-19.2	77.8*	1.6
COc1ccccc1-n1c(-c2ccccc2)n[nH]c1=S	2.9	-0.5	67.7*	-76.1	7.7	57.8*	-4.2
FC(F)Oc1ccc(/C=N/n2c(Cc3ccc(Br)cc3)n[nH]c2=S)cc1	3.7	-1.1	47.8*	30.7	-16.6	42.3*	-1.7
CC(Cc1c[nH]c2ccccc12)C(=O)O (stereo not given)	4.1	-0.7	40.2*	-9.0	15.5	44.7*	.
C(=Cc1nc2ccccc2o1)c1ccc2c(c1)OCO2	.	-0.2	.	.	.	.	.
COc1cc(CNCCCN2CCOCC2)c(Br)cc1OCC(=O)Nc1ccccc1C	0.0	-0.8	-6.7	22.6	-2.2	.	.
Cc1cccc(-c2n[nH]c(=S)n2/N=C/c2ccco2)c1	-6.8	-0.4	47.0*	-1.2	-7.9	79.1*	3.1
O=C(Cc1cccs1)Nc1ccc(S(=O)(=O)Nc2ncccn2)cc1	35.6	-0.2	14.0	27.9	4.8	.	.
CCCCCCn1c(SCC(=O)OC)nc2c1c(=O)[nH]c(=O)n2C	0.4	0.1	44.9*	82.6*	2.4	68.1*	-4.0
Cc1ccc(C)n1-c1nc(=S)[nH][nH]1	0.6	-1.1	58.6*	102.0*	-4.5	73.7*	-1.8
Cc1ccc(-c2n[nH]c(=S)n2/N=C/c2ccncc2)cc1	-1.7	-0.8	53.1*	-28.8	6.0	65.5*	7.3
Cc1cc(O)c(/C=N/OCc2ccc(Cl)cc2Cl)c(=O)o1	-4.5	-1.2	-7.9	29.2	-2.5	.	.
Cc1ccc2cc(CCNC(=O)c3cccc([N+](=O)[O-])c3)c(=O)[nH]c2c1C	0.4	0.3	-2.6	2.9	-6.7	.	.
CC(=O)Cn1cnc2c(cnn2-c2ccc(F)cc2)c1=O	.	0.2	.	.	.	.	.
Cc1ccc(S(=O)(=O)Nc2cc(S(=O)(=O)N3CCOCC3)ccc2NCC2CCCO2)cc1 (stereo not given)	-0.9	-0.2	-3.1	.	.	.	.
CON(C)S(=O)(=O)c1cccc(C(=O)Nc2ccc(S(=O)(=O)NC3=NCCCCC3)cc2)c1	22.0	-0.4	-10.9	.	.	.	.
CCC1=NNc2cccc3c(OC)ccc1c23	2.4	.	60.1*	35.9	-13.0	73.1*	.
COc1ccc(Oc2cc(C(F)(F)F)nc(N(C)C)n2)cc1	-3.6	-0.6	-5.4	25.6	-2.9	.	.
